Results as given in ChEMBL document CHEMBL1146325, “Synthesis and antibacterial activities of new quinolone derivatives utilizing 1-azabicyclo[1.1.0]butane” (2007).
Converted amounts (≈) assume the structure as drawn.

Key:
Type in all cases: functional
Staphylococcus aureus [1] = experiment: Antibacterial activity against quinoline-susceptible methicillin-resistant Staphylococcus aureus by agar dilution method
Outline: (§1)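 Read-out is the minimum inhibitory concentration (MIC), found by a conventional agar dilution procedure.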

Staphylococcus aureus [2] = experiment: Antibacterial activity against quinoline-intermediate methicillin-resistant Staphylococcus aureus by agar dilution method; outline: as §1
Staphylococcus aureus [3] = experiment: Antibacterial activity against quinoline-resistant methicillin-resistant Staphylococcus aureus by agar dilution method; outline: as §1
Enterococcus faecalis = experiment: Antibacterial activity against Enterococcus faecalis by agar dilution method
Outline: (§2)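 Read-out is the minimum inhibitory concentration (MIC), determined by a conventional agar dilution procedure against a panel of Gram-positive and Gram-negative bacteria.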

Streptococcus pneumoniae = experiment: Antibacterial activity against Streptococcus pneumoniae by agar dilution method; outline: as §2
Moraxella catarrhalis = experiment: Antibacterial activity against Moraxella catarrhalis by agar dilution method; outline: as §2
Haemophilus influenzae = experiment: Antibacterial activity against Haemophilus influenzae by agar dilution method; outline: as §2
Escherichia coli [4] = experiment: Antibacterial activity against Escherichia coli without AcrAB efflux system by agar dilution method
Escherichia coli [5] = experiment: Antibacterial activity against Escherichia coli with AcrAB efflux system by agar dilution method
Pseudomonas aeruginosa = experiment: Antibacterial activity against Pseudomonas aeruginosa by agar dilution method; outline: as §2

Structure (SMILES)	MIC (Staphylococcus aureus [1]) [µg/mL]	MIC (Staphylococcus aureus [2]) [µg/mL]	MIC (Staphylococcus aureus [3]) [µg/mL]	MIC (Enterococcus faecalis) [µg/mL]	MIC (Streptococcus pneumoniae) [µg/mL]	MIC (Moraxella catarrhalis) [µg/mL]	MIC (Haemophilus influenzae) [µg/mL]	MIC (Escherichia coli [4]) [µg/mL]	MIC (Escherichia coli [5]) [µg/mL]	MIC (Pseudomonas aeruginosa) [µg/mL]
O=C(O)c1cn(C2CC2)c2c(F)c(N3CC(Sc4ncccn4)C3)c(F)cc2c1=O	0.063 (≈ 0.146 µM)	1 (≈ 2.32 µM)	32 (≈ 74.3 µM)	0.25 (≈ 0.581 µM)	1 (≈ 2.32 µM)	0.063 (≈ 0.146 µM)	≤ 0.008	1 (≈ 2.32 µM)	1 (≈ 2.32 µM)	8 (≈ 18.6 µM)
CCOC(=O)c1ccc(NC2CN(c3c(F)cc4c(=O)c(C(=O)O)cn(C5CC5)c4c3F)C2)cc1	0.031 (≈ 0.0641 µM)	1 (≈ 2.07 µM)	> 16	2 (≈ 4.14 µM)	0.125 (≈ 0.259 µM)	0.125 (≈ 0.259 µM)	≤ 0.008	0.25 (≈ 0.517 µM)	2 (≈ 4.14 µM)	> 16
Cn1nnnc1SC1CN(c2c(F)cc3c(=O)c(C(=O)O)cn(C4CC4)c3c2F)C1	0.125 (≈ 0.288 µM)	2 (≈ 4.6 µM)	> 32	1 (≈ 2.3 µM)	2 (≈ 4.6 µM)	0.063 (≈ 0.145 µM)	< 0.008	0.125 (≈ 0.288 µM)	1 (≈ 2.3 µM)	8 (≈ 18.4 µM)
C[C@H]1COc2c(N3CCN(C)CC3)c(F)cc3c(=O)c(C(=O)O)cn1c23.C[C@H]1COc2c(N3CCN(C)CC3)c(F)cc3c(=O)c(C(=O)O)cn1c23.O [LEVOFLOXACIN]	0.5	4	> 128	2	–	0.063	≤ 0.008	–	–	0.5
O=C(O)c1cn(C2CC2)c2c(F)c(N3CC(Sc4nc5ccccc5s4)C3)c(F)cc2c1=O	1 (≈ 2.06 µM)	4 (≈ 8.24 µM)	32 (≈ 65.9 µM)	4 (≈ 8.24 µM)	4 (≈ 8.24 µM)	0.5 (≈ 1.03 µM)	0.5 (≈ 1.03 µM)	8 (≈ 16.5 µM)	8 (≈ 16.5 µM)	> 32
O=C(O)c1cn(C2CC2)c2c(F)c(N3CC(Sc4nc5ccccc5o4)C3)c(F)cc2c1=O	1 (≈ 2.13 µM)	2 (≈ 4.26 µM)	32 (≈ 68.2 µM)	2 (≈ 4.26 µM)	2 (≈ 4.26 µM)	0.5 (≈ 1.07 µM)	0.5 (≈ 1.07 µM)	8 (≈ 17 µM)	8 (≈ 17 µM)	> 32
O=C(O)c1cn(C2CC2)c2c(F)c(N3CC(N(Cc4ccccc4)Cc4ccccc4)C3)c(F)cc2c1=O	> 64	> 64	> 64	> 64	> 64	> 64	8 (≈ 15.5 µM)	64 (≈ 124 µM)	> 64	> 64
O=C(O)c1cn(C2CC2)c2c(F)c(N3CC(Nc4ccccc4)C3)c(F)cc2c1=O	0.016 (≈ 0.0389 µM)	0.5 (≈ 1.22 µM)	32 (≈ 77.8 µM)	0.25 (≈ 0.608 µM)	0.25 (≈ 0.608 µM)	0.016 (≈ 0.0389 µM)	≤ 0.008	0.031 (≈ 0.0754 µM)	0.25 (≈ 0.608 µM)	4 (≈ 9.72 µM)
Cn1cnnc1SC1CN(c2c(F)cc3c(=O)c(C(=O)O)cn(C4CC4)c3c2F)C1	0.25 (≈ 0.577 µM)	4 (≈ 9.23 µM)	> 16	1 (≈ 2.31 µM)	2 (≈ 4.61 µM)	0.123 (≈ 0.284 µM)	≤ 0.008	0.25 (≈ 0.577 µM)	1 (≈ 2.31 µM)	8 (≈ 18.5 µM)
Cc1ccc(NC2CN(c3c(F)cc4c(=O)c(C(=O)O)cn(C5CC5)c4c3F)C2)cc1	0.031 (≈ 0.0729 µM)	0.5 (≈ 1.18 µM)	16 (≈ 37.6 µM)	0.5 (≈ 1.18 µM)	0.5 (≈ 1.18 µM)	0.031 (≈ 0.0729 µM)	≤ 0.008	0.063 (≈ 0.148 µM)	0.5 (≈ 1.18 µM)	16 (≈ 37.6 µM)
O=C(O)c1cn(C2CC2)c2cc(N3CCNCC3)c(F)cc2c1=O [CIPROFLOXACIN]	1 (≈ 3.02 µM)	–	> 64	2 (≈ 6.04 µM)	4 (≈ 12.1 µM)	0.063 (≈ 0.19 µM)	≤ 0.008	≤ 0.008	≤ 0.008	–
Cn1nnnc1Sc1c(F)cc2c(=O)c(C(=O)O)cn(C3CC3)c2c1F	16 (≈ 42.2 µM)	> 16	> 16	> 16	> 16	4 (≈ 10.5 µM)	0.125 (≈ 0.33 µM)	1 (≈ 2.64 µM)	16 (≈ 42.2 µM)	> 16
O=C(O)c1cn(C2CC2)c2c(F)c(N3CC(Nc4ccc(Cl)cc4)C3)c(F)cc2c1=O	0.063 (≈ 0.141 µM)	1 (≈ 2.24 µM)	16 (≈ 35.9 µM)	1 (≈ 2.24 µM)	0.5 (≈ 1.12 µM)	0.063 (≈ 0.141 µM)	≤ 0.008	0.125 (≈ 0.28 µM)	1 (≈ 2.24 µM)	> 16
Cc1ccc(SC2CN(c3c(F)cc4c(=O)c(C(=O)O)cn(C5CC5)c4c3F)C2)cc1	2 (≈ 4.52 µM)	32 (≈ 72.3 µM)	> 32	16 (≈ 36.2 µM)	32 (≈ 72.3 µM)	2 (≈ 4.52 µM)	0.25 (≈ 0.565 µM)	32 (≈ 72.3 µM)	32 (≈ 72.3 µM)	> 32
COc1c(N2CCNC(C)C2)c(F)cc2c(=O)c(C(=O)O)cn(C3CC3)c12 (stereo not given) [GATIFLOXACIN]	0.25 (≈ 0.666 µM)	2 (≈ 5.33 µM)	> 128	1 (≈ 2.66 µM)	0.5 (≈ 1.33 µM)	0.063 (≈ 0.168 µM)	≤ 0.008	0.063 (≈ 0.168 µM)	0.063 (≈ 0.168 µM)	1 (≈ 2.66 µM)
COc1ccc(NC2CN(c3c(F)cc4c(=O)c(C(=O)O)cn(C5CC5)c4c3F)C2)cc1	0.031 (≈ 0.0702 µM)	0.25 (≈ 0.566 µM)	16 (≈ 36.2 µM)	0.25 (≈ 0.566 µM)	0.063 (≈ 0.143 µM)	0.031 (≈ 0.0702 µM)	≤ 0.008	0.031 (≈ 0.0702 µM)	0.25 (≈ 0.566 µM)	4 (≈ 9.06 µM)
